According to ChEMBL document CHEMBL4602650, “Quinolone-N-acylhydrazone hybrids as potent Zika and Chikungunya virus inhibitors” (Bioorg Med Chem Lett, 2020):
pEC50: −log10 of the molar value. Calls of active or inactive are those of the source. The rule behind the calls is not given here.

Assays:
Chikungunya virus [1] = test: Antiviral activity against Chikungunya virus infected in African green monkey Vero cells assessed as reduction in viral replication treated with compound at 1 hr post-viral infection; assay type: functional, organism-based
In short: (§1)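 Vero cells infected at MOI 0.1 and given 1 h for viral adsorption, then treated with increasing compound concentrations. EC50 is the concentration reducing viral replication by 50% versus infected controls. Mean ± SD of three independent experiments.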

[2] = Selectivity index, ratio of CC50 for African monkey Vero cells to EC50 for Chikungunya virus infected in African green monkey Vero cells; assay type: toxicity; conditions: read-out: Ratio CC50/EC50
In short: (§2)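 SI = CC50 in Vero cells divided by EC50 against the matching virus in Vero cells. Both values come from three independent experiments.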

[3] = Cytotoxicity against African green monkey Vero cells assessed as reduction in cell viability by MTT assay; assay type: cell-based; conditions: chlorocebus sabaeus
In short: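 Vero cell viability tested over 100–2000 µM. CC50 is the concentration reducing viability by 50% versus untreated controls. Mean ± SD of 3 independent experiments.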

[4] = Selectivity index, ratio of CC50 for African monkey Vero cells to EC50 for Zika virus infected in African green monkey Vero cells; assay type: toxicity; conditions: read-out: Ratio CC50/EC50; in short: as §2
[5] = Ratio of RibavarinCC50 to compound CC50 for African green monkey Vero cells assessed as reduction in cell viability by MTT assay; assay type: cell-based; conditions: chlorocebus sabaeus
Zika virus [6] = test: Antiviral activity against Zika virus infected in African green monkey Vero cells assessed as reduction in viral replication treated with compound at 1 hr post-viral infection; assay type: functional, organism-based; in short: as §1
Zika virus [7] = test: Antiviral activity against Zika virus infected in African green monkey Vero cells assessed as reduction in viral replication at 10 uM treated with compound at 6 hrs post infection by plaque formation assay; assay type: functional, organism-based
Chikungunya virus [8] = test: Antiviral activity against Chikungunya virus infected in African green monkey Vero cells assessed as reduction in viral replication at 10 uM treated with compound up to 12 hrs post infection by plaque formation assay; assay type: functional, organism-based
Zika virus [9] = test: Antiviral activity against Zika virus infected in African green monkey Vero cells assessed as reduction in viral replication at 10 uM treated with compound at 12 hrs post infection by plaque formation assay; assay type: functional, organism-based
Zika virus [10] = test: Antiviral activity against Zika virus infected in African green monkey Vero cells assessed as reduction in viral replication at 10 uM treated with compound up to 6 hrs post infection by plaque formation assay; assay type: functional, organism-based
Zika virus [11] = test: Antiviral activity against Zika virus infected in African green monkey Vero cells assessed as reduction in viral RNA production; assay type: functional, organism-based
Chikungunya virus [12] = test: Antiviral activity against Chikungunya virus infected in African green monkey Vero cells assessed as reduction in viral replication at 10 uM treated with compound at 16 hrs post infection by plaque formation assay; assay type: functional, organism-based
Chikungunya virus [13] = test: Antiviral activity against Chikungunya virus infected in African green monkey Vero cells assessed as reduction in viral RNA production; assay type: functional, organism-based

## O=C(N/N=C/c1ccccc1O)c1c[nH]c2ccc(Br)cc2c1=O
Chikungunya virus [1]
  pEC50: 5.57
[2]
  selectivity ratio: 164
[3]
  CC50: 443 µM
[4]
  selectivity ratio: 548
[5]
  selectivity ratio: ≥ 2
Zika virus [6]
  pEC50: 6.09

## NC(=O)c1ncn([C@@H]2O[C@H](CO)[C@@H](O)[C@H]2O)n1 [RIBAVIRIN]
Chikungunya virus [1]
  pEC50: 5.62
[2]
  selectivity ratio: 122
[3]
  CC50: 297 µM
Zika virus [7]
  Activity: inactive
[4]
  selectivity ratio: 75.2
Zika virus [6]
  pEC50: 5.40
Chikungunya virus [8]
  Activity: inactive

## O=C(N/N=C/c1ccccc1O)c1c[nH]c2ccccc2c1=O
Chikungunya virus [1]
  pEC50: 5.55
[2]
  selectivity ratio: 176
[3]
  CC50: 502 µM
[4]
  selectivity ratio: 661
[5]
  selectivity ratio: ≥ 2
Zika virus [6]
  pEC50: 6.12

## O=C(N/N=C/c1ccccc1O)c1c[nH]c2ccc(Cl)cc2c1=O
Zika virus [9]
  Activity: Active
Chikungunya virus [1]
  pEC50: 5.56
[2]
  selectivity ratio: 402
[3]
  CC50: 1110 µM
Zika virus [10]
  Activity: Active
Zika virus [11]
  Activity: Dose-dependent effect
[4]
  selectivity ratio: 1410
[5]
  selectivity ratio: ≥ 2
Zika virus [6]
  pEC50: 6.10

## O=C(N/N=C/c1ccccc1O)c1c[nH]c2ccc(F)cc2c1=O
Chikungunya virus [1]
  pEC50: 5.97
[2]
  selectivity ratio: 632
[3]
  CC50: 669 µM
Chikungunya virus [12]
  Activity: inactive
[4]
  selectivity ratio: 893
[5]
  selectivity ratio: ≥ 2
Zika virus [6]
  pEC50: 6.12
Chikungunya virus [8]
  Activity: Active
Chikungunya virus [13]
  Activity: Dose-dependent effect
